# Source: paper PMC11215724 (Journal of Medicinal Chemistry, 2024)
# Assays:
# WM3248 = assay: Cell viability assay, WM3248 melanoma cell line; assay type: cell-based; details: WM3248 cells
# A375 = assay: Cell viability assay, A375 melanoma cell line; assay type: cell-based; details: A375 cells
# SKMel3 = assay: Cell viability assay, SKMel3 melanoma cell line; assay type: cell-based; details: read-out: IC50 SKMel3; SKMel3 cells
# [1] = test system: SKM28, SKMel3, WM3248, A375, SW480; assay: Cell viability assay, all five cancer cell lines together; assay type: cell-based
# [2] = starting compounds; cited from earlier work
# Stability in DMSO = assay type: physicochemical
# Mouse pharmacokinetics = assay type: in vivo; details: single I.V. 3 mg/kg or P.O. 10 mg/kg
# Outline: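 Single dose to mice, either intravenous at 3 mg/kg or oral at 10 mg/kg. Three animals per time point. Plasma concentration–time profiles were used for observed and calculated PK parameters. Animals were watched for treatment-related toxicological signs throughout.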
# Aggregation by NMR = assay type: physicochemical; details: Tris buffer
# Outline: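 Compound aggregation checked by WaterLOGSY in the NMR binding-assay buffer at three theoretical concentrations, with 200 μM 4-trifluoromethyl benzoic acid as internal reference. Solubility was checked in PBS and Tris buffer by ¹H 1D spectra. Data were processed with 2 Hz exponential line broadening before Fourier transformation.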
compound,measurement,setting,value
"4-(1-Methyl-1H-imidazol-5-yl)-6-(piperidin-4-yl)-N-(3-(trifluoromethyl)phenyl)-1,3,5-triazin-2-amine [Compound 8]",decrease of activity on WM3248 compared to 1,WM3248,~10 fold
same,effect on A375 (in words),A375,annihilating the effect on A375
same,IC50,A375; read-out: IC50 A375,> 100 µM
"4-(Piperidin-4-yl)-6-(pyrrolidin-2-yl)-N-(3-(trifluoromethyl)phenyl)-1,3,5-triazin-2-amine [Compound 10]",IC50,SKMel3,> 100 µM
same,antiproliferative activity in the cancer cell lines (in words),[1],complete loss of activity
CN(C)c1cccc(Nc2cc(-c3ccccc3)nc(C3CCNCC3)n2)c1 [ARN22089],aggregation by NMR at 100 μM,[2],showed aggregation
FC(F)(F)c1cccc(Nc2cc(-c3ccccc3)nc(C3CCNCC3)n2)c1 [ARN25062],aggregation by NMR at 100 μM,[2],showed aggregation
"FC(F)(F)c1cccc(Nc2nc(C3=CCNCC3)nc(-c3ccsc3)n2)c1 [Compound 11, 4-(1,2,3,6-Tetrahydropyridin-4-yl)-6-(thiophen-3-yl)-N-(3-(trifluoromethyl)phenyl)-1,3,5-triazin-2-amine]",stability in DMSO,Stability in DMSO,slight instability in DMSO
"COc1ccc(Nc2nc(-c3ccccc3)cc(C3CCNCC3)n2)cc1OC [Compound 15, N-(3,4-Dimethoxyphenyl)-4-phenyl-6-(piperidin-4-yl)pyrimidin-2-amine]",tolerability during the PK studies,Mouse pharmacokinetics,well tolerated by all animals
"FC(F)(F)c1cc(Nc2nc(-c3ccccc3)cc(C3CCNCC3)n2)ccn1 [Compound 20, 4-Phenyl-6-(piperidin-4-yl)-N-(2-(trifluoromethyl)pyridin-4-yl)pyrimidin-2-amine]",tolerability during the PK studies,Mouse pharmacokinetics,well tolerated by all animals
"Cn1ccc2ccc(Nc3cc(-c4ccccc4)nc(C4CCNCC4)n3)cc21 [Compound 25, 1-Methyl-N-(6-phenyl-2-(piperidin-4-yl)pyrimidin-4-yl)-1H-indol-6-amine]",aggregation by NMR (50 μM),Aggregation by NMR,showed aggregation
